ChEMBL document CHEMBL4689842, “EUbOPEN Chemogenomics Library wave 1” (2021)
Values joined by “and” are separate entries in the source; they are usually repeats but may differ in a detail not shown here. Equal entries are not always repeated.

Test system: Fibroblast
Assay: Multiplex assay against human fibroblast
Assay type: toxicity, cell-based
Details: 10 µM, compound concentration 10 uM
How it was run: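 Live cells were stained at seeding with Hoechst33342, BioTracker Green Microtubule Cytoskeleton Dye, MitoTracker Red and Annexin V Alexa Fluor 680. Following compound addition, they were imaged on a CQ1 microscope at 37°C and 5% CO2 and gated by CellPathfinder machine learning into Hoechst high-intensity objects or normal cells, with normal cells split into healthy, pyknosed or fragmented nuclei and pyknosed cells into mitotic or apoptotic. Tubulin, mitochondrial-mass and membrane-permeability phenotypes are per cents of healthy-nucleus cells.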

SMILES	Population Apoptotic (%) (12 h, replicate 1)	Population Fragmented Nuclei (%) (12 h, replicate 1)	Population Healthy Nuclei (%) (12 h, replicate 1)	Population Hoechst High Intensity Objects (%) (12 h, replicate 1)	Population Membrane Permeable-Phenotype (%) (12 h, replicate 1)	Population Mitotic Cells (%) (12 h, replicate 1)	Population Normal (%) (12 h, replicate 1)	Population Pyknosed Nuclei (%) (12 h, replicate 1)	Total Cell Count (12 h, replicate 1)	Population Apoptotic (%) (12 h, replicate 2)	Population Fragmented Nuclei (%) (12 h, replicate 2)	Population Healthy Nuclei (%) (12 h, replicate 2)	Population Hoechst High Intensity Objects (%) (12 h, replicate 2)	Population Membrane Permeable-Phenotype (%) (12 h, replicate 2)	Population Mitochondria Different-Phenotype (%) (12 h, replicate 2)	Population Normal (%) (12 h, replicate 2)	Population Pyknosed Nuclei (%) (12 h, replicate 2)	Population Tubulin-Different-Phenotype (%) (12 h, replicate 2)	Total Cell Count (12 h, replicate 2)	Population Apoptotic (%) (24 h, replicate 1)	further results
CN(C)c1ncnc(-c2ccc3nc(Nc4cc(CN5CCN(C(=O)CC(F)(F)F)CC5)ccn4)[nH]c3c2)c1Cl [BAY-440]	72% and 67%	31% and 20%	51% and 62%	10% and 13%	29% and 17%	27% and 32%	89% and 86%	17%	282 and 187	83% and 50%	48% and 40%	41% and 50%	24% and 35%	25% and 18%	33% and 18%	75% and 64%	10% and 9%	50% and 86%	77 and 68	58% and 50%	Population Mitochondria Different-Phenotype (%) (12 h, replicate 1): 6% and 3%; Population Fragmented Nuclei (%) (24 h, replicate 1): 31% and 22%; Population Healthy Nuclei (%) (24 h, replicate 1): 55% and 67%; Population Hoechst High Intensity Objects (%) (24 h, replicate 1): 14% and 11%; Population Membrane Permeable-Phenotype (%) (24 h, replicate 1): 18% and 10%; Population Mitochondria Different-Phenotype (%) (24 h, replicate 1): 7% and 0%; Population Mitotic Cells (%) (24 h, replicate 1): 41% and 50%; Population Normal (%) (24 h, replicate 1): 85% and 88%; Population Pyknosed Nuclei (%) (24 h, replicate 1): 12% and 10%; Total Cell Count (24 h, replicate 1): 290 and 193; Population Apoptotic (%) (24 h, replicate 2): 75% and 37%; Population Fragmented Nuclei (%) (24 h, replicate 2): 52% and 48%; Population Healthy Nuclei (%) (24 h, replicate 2): 39% and 32%; Population Hoechst High Intensity Objects (%) (24 h, replicate 2): 37% and 36%; Population Membrane Permeable-Phenotype (%) (24 h, replicate 2): 22% and 14%; Population Mitotic Cells (%) (24 h, replicate 2): 25% and 62%; Population Normal (%) (24 h, replicate 2): 62% and 63%; Population Pyknosed Nuclei (%) (24 h, replicate 2): 8% and 18%; Total Cell Count (24 h, replicate 2): 74 and 68
COc1ccc(Oc2cc(NCCC(F)(F)F)c3ncc(-c4ccc(C(=O)NC5CC5)c(C)c4)n3n2)c(F)c1F [BAY-1217389]	63% and 54%	28% and 27%	48% and 59%	18% and 14%	18% and 15%	36% and 45%	81% and 85%	23% and 12%	203 and 339	65% and 22%	35% and 55%	33% and 28%	23% and 34%	20%	34% and 18%	76% and 65%	30% and 16%	38% and 50%	170 and 86	77% and 48%	Population Tubulin-Different-Phenotype (%) (12 h, replicate 1): 45% and 31%; Population Mitotic Cells (%) (12 h, replicate 2): 35% and 77%; Population Fragmented Nuclei (%) (24 h, replicate 1): 30% and 23%; Population Healthy Nuclei (%) (24 h, replicate 1): 41% and 63%; Population Hoechst High Intensity Objects (%) (24 h, replicate 1): 15% and 13%; Population Membrane Permeable-Phenotype (%) (24 h, replicate 1): 12% and 8%; Population Mitotic Cells (%) (24 h, replicate 1): 22% and 51%; Population Normal (%) (24 h, replicate 1): 84% and 86%; Population Pyknosed Nuclei (%) (24 h, replicate 1): 27% and 13%; Population Tubulin-Different-Phenotype (%) (24 h, replicate 1): 59% and 27%; Total Cell Count (24 h, replicate 1): 211 and 319; Population Fragmented Nuclei (%) (24 h, replicate 2): 54% and 47%; Population Healthy Nuclei (%) (24 h, replicate 2): 20% and 36%; Population Hoechst High Intensity Objects (%) (24 h, replicate 2): 19% and 30%; Population Membrane Permeable-Phenotype (%) (24 h, replicate 2): 18% and 19%; Population Mitochondria Different-Phenotype (%) (24 h, replicate 2): 18% and 23%; Population Mitotic Cells (%) (24 h, replicate 2): 32% and 88%; Population Normal (%) (24 h, replicate 2): 80% and 69%; Population Pyknosed Nuclei (%) (24 h, replicate 2): 24% and 15%; Population Tubulin-Different-Phenotype (%) (24 h, replicate 2): 29% and 52%
